Measurements from article PMC2834294 (Chemistry & biology, 2010).

What was measured:
TRPML3 [1] = target: T1, TRPML3 (Homo sapiens, UniProt Q8TDD5); test: Whole-cell patch-clamp, HEK293 cells transiently transfected with TRPML3; assay type: cell-based
T1 sequence (Q8TDD5 1-553): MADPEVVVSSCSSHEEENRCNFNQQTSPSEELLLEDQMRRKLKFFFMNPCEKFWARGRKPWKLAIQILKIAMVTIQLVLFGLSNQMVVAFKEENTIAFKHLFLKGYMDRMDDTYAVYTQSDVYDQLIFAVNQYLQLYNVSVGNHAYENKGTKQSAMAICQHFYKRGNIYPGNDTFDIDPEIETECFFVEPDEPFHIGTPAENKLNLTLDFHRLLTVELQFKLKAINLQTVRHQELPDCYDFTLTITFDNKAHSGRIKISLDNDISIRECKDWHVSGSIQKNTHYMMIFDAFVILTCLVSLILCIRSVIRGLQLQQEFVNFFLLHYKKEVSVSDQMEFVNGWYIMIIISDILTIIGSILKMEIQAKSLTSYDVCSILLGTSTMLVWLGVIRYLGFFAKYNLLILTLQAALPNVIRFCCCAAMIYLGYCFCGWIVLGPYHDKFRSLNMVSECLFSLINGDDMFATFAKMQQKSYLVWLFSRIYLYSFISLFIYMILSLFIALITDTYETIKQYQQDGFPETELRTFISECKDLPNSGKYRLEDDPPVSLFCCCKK
Outline: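 Whole-cell patch clamp was done on HEK293 cells 24 h after transient transfection with human TRPML3 or YFP; constitutively active TRPML3(A419P) cells served as positive control. Bath solution (mM): 138 NaCl, 5.4 KCl, 2 MgCl2, 2 CaCl2, 10 HEPES, 10 d-glucose; pH 7.4. Pipette solution (mM): 140 CsCl, 10 HEPES, 3 ATP-Na, 1 BAPTA, 2 MgCl2; pH 7.2. Compounds at 10 µM were perfused. Capacitance-normalized current at −80 mV is reported as mean ± SEM, n≥3.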

TRPML3 [2] = target: T1, TRPML3; test: Fura-2 calcium imaging, HEK293 cells transiently expressing TRPML3; assay type: cell-based
Outline: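 HEK293 cells were transiently transfected (Genejammer) with the human channel construct or YFP control and measured 24 h later. Cells on glass coverslips were loaded with 4 µM fura-2-AM in bath solution (mM: 138 NaCl, 6 KCl, 2 MgCl2, 2 CaCl2, 10 HEPES, 5.5 D-glucose; pH 7.4). Compounds were applied at 10 µM and the F340/F380 ratio recorded. Values are mean ± SEM, n≥3.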

cochlear hair cells = test: Recording from acutely isolated cochlear hair cells; assay type: cell-based, rat; details: up-to 100 µM; in SBS, SN-2 also in ELS
TRPML3 [3] = target: T1, TRPML3; test: Excised; assay type: cell-based
[4] = test system: melanocytes expressing dynamin; test: Calcium imaging, melanocytes transfected with wild type dynamin; assay type: cell-based, human; details: 30 µM
Outline: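 Human epidermal melanocytes (medium 254 plus HMGS) were transfected with wild-type dynamin, DynK44A or YFP control. Intracellular Ca2+ was imaged after applying compounds at 30 µM each. Data are mean ± SEM from at least 3 independent experiments of 20–30 cells each.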

nA/pF (-80 mV) (TRPML3) (TRPML3 [1]; current density at −80 mV, 10 µM in standard bath solution, mean ±SEM (n≥3)): −0.30 ±0.07 nA/pF
⊗F340/F380 (TRPML3) (TRPML3 [2]; 10 µM compound, mean ±SEM (n≥3)): 1.08 ±0.05
conductance of TRPML3 channels (TRPML3 [3]; activated with 10 µM SN-2, at −80 mV, estimate): approximately 10 pS
TRPML3 activity in excised patches (TRPML3 [3]; patches held at −80 mV): markedly increased TRPML3 activity
Compound: Cc1cc(C)c(C2=NOC3C4CCC(C4)C23)c(C)c1 (centres unmarked) [SN-2, 5-mesityl-3-oxa-4-azatricyclo[5.2.1.0∼2,6∼]dec-4-ene]
average current density relative to constitutively active TRPML3 A419P (TRPML3 [1]; whole-cell, −80 mV): comparable to average current densities obtained from cells expressing the constitutively active varitint-waddler mutant isoform A419P
kinetics of intracellular calcium increase (TRPML3 [2]; TRPML3-transfected HEK293 cells): much more rapid increase than the other compounds
TRPML3 channel activity in cochlear hair cells (cochlear hair cells): Neither compound at concentrations of up-to 100 µM, with or without endolymph-like extracellular solution, elicited TRPML3 channel activity
response in melanocytes expressing wild type dynamin [4]: reduction of the response
